Assay results published in ChEMBL document CHEMBL1144717, “1-(2-Carboxyindol-5-yloxy)propan-2-ones as inhibitors of human cytosolic phospholipase A2alpha: synthesis, biological activity, metabolic stability, and solubility” (Bioorg Med Chem, 2008).
Values after ≈ are worked out from the molar mass of the structure shown. Active and inactive are the calls of the source. The calls are words filed in the database; no cut-off is given here.

What was measured:
[1] = target: T1, Cytosolic phospholipase A2 (Homo sapiens, UniProt P47712); assay: Inhibition of cPLA2-alpha in TPA-stimulated intact human platelets assessed as liberation of arachidonic acid after 60 mins
T1 sequence (P47712 whole entry): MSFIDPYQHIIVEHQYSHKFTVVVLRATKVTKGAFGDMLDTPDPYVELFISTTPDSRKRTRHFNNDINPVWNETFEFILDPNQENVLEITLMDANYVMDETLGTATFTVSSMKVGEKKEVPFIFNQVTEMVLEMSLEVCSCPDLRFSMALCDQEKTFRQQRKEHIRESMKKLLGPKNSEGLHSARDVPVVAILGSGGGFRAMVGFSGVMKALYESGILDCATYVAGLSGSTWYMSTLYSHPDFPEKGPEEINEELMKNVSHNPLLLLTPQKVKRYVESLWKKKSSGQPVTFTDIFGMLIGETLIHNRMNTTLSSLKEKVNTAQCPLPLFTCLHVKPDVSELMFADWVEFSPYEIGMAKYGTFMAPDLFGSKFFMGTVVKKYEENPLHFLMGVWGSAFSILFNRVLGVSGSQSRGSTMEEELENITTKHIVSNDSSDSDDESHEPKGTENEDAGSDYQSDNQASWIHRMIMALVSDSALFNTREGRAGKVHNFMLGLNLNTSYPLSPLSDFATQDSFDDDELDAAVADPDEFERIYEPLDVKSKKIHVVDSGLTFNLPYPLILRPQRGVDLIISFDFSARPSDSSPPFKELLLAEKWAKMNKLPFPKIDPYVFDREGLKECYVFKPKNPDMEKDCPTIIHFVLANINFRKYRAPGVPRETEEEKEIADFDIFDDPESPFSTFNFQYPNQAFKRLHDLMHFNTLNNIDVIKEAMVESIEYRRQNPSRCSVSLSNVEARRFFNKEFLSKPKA
Summary of the method: (§1)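 Human platelets from buffy coat, washed in PBS/EDTA and resuspended in PBS (0.1 M, pH 7.4) at about 10⁸ cells/mL. Preincubated 5 min at 37 °C with ETYA (final 10 µM) and compound in DMSO, then CaCl₂ added for a further 5 min. Stimulated with TPA (final 2 µM) for 60 min at 37 °C. Released arachidonic acid quantified by SPE then RP-HPLC, UV 200 nm, against an internal standard.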

[2] = target: T1, Cytosolic phospholipase A2; assay: Inhibition of human platelet cPLA2-alpha activity
Summary of the method: (§2)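 cPLA₂α isolated from human platelets. Incubated 60 min. Arachidonic acid released, with and without compound, measured by RP-HPLC with UV 200 nm after SPE cleanup, using an internal standard. Values are means of at least two independent determinations.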

[3] = Solubility in sodium phosphate buffer at pH 7.4; type: physicochemical
Summary of the method: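 Supernatant diluted with acetonitrile and phosphoric acid, then quantified by RP-HPLC at 240 nm against a calibration curve. Mean ± SD, n = 3 (n = 2 for values <1 µg/mL).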

[4] = Metabolic stability in rat liver microsomes at 20 uM after 30 mins in presence of NADPH by reverse phased HPLC relative to control; type: ADME, Microsome; conditions: read-out: Stability
Summary of the method: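 Rat liver microsomes at 5.7 mg protein/mL in PBS (0.1 M, pH 7.4); compound final 20 µM from DMSO. Preincubated 5 min at 37 °C, then started with NADPH (12 mM) and MgCl₂ (5 mM) solution. Stopped after 30 min with acetonitrile. Parent ketone peak measured by RP-HPLC at 240 nm and compared with an NADPH-free incubation. Mean of at least two independent determinations.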

[5] = target: T2, Cytosolic phospholipase A2 (Homo sapiens) (UniProt P47712); assay: Inhibition of human platelet cPLA2-alpha activity at 10 uM; summary of the method: as §2
T2 sequence (whole entry): T1 sequence (P47712 whole entry)

[6] = target: T2, Cytosolic phospholipase A2 (Homo sapiens); assay: Inhibition of cPLA2-alpha in TPA-stimulated intact human platelets assessed as liberation of arachidonic acid at 10 um after 60 mins; summary of the method: as §1

Row | IC50 [1] | IC50 [2] | solubility [3] | remaining at 0.5 h, 20 µM [4] | inhibition [5] | Activity [6] | Activity [5] | SMILES
1 | 0.5 µM | 0.6 µM | 17 µg/mL (≈ 30.8 µM) | < 5% |  |  |  | CCCCCCCCc1ccc(OCC(=O)COc2ccc3c(c2)cc(C(=O)O)n3CCCCCC(=O)O)cc1
2 | 0.6 µM | 1.2 µM | < 1 µg/mL | < 5% |  |  |  | CCCCCCCCc1ccc(OCC(=O)COc2ccc3c(c2)cc(C(=O)O)n3C)cc1
3 |  |  |  |  |  | inactive | inactive | CCCCCCCCc1ccc(OCC(O)COc2ccc3c(c2)cc(C(=O)O)n3CC(=O)O)cc1 (stereo not given)
4 |  | > 10 µM | 46 µg/mL (≈ 90.4 µM) | 9% | 32% |  |  | CCCCCCCCc1ccc(OCC(=O)COc2ccc3c(c2)cc(C(=O)O)n3CCN(C)C)cc1
5 |  | 2.1 µM | < 1 µg/mL | < 5% |  |  |  | CCCCCCCCc1ccc(OCC(=O)COc2ccc3c(c2)cc(C(=O)O)n3CCC)cc1
6 | 0.3 µM | 0.4 µM | 30 µg/mL (≈ 57.3 µM) | < 5% |  |  |  | CCCCCCCCc1ccc(OCC(=O)COc2ccc3c(c2)cc(C(=O)O)n3CCCC(=O)O)cc1
7 |  | 10 µM | < 1 µg/mL | < 5% |  |  |  | CCCCCCCCc1ccc(OCC(=O)COc2ccc3c(c2)cc(C(=O)O)n3Cc2ccccc2)cc1

The remaining lines, values behind:

Row | SMILES | IC50 [1] | IC50 [2] | solubility [3] | remaining at 0.5 h, 20 µM [4] | inhibition [5] | Activity [6] | Activity [5]
8 | CCCCCCCCc1ccc(OCC(=O)COc2ccc3c(c2)cc(C(=O)O)n3CCCCCC)cc1 |  | > 10 µM | < 1 µg/mL | < 5% | 42% |  | 
9 | CCCCCCCCc1ccc(OCC(O)COc2ccc3c(c2)cc(C(=O)O)n3C)cc1 (stereo not given) |  |  |  |  |  | inactive | inactive
10 | CCCCCCCCc1ccc(OCC(=O)COc2ccc3[nH]c(C(=O)O)cc3c2)cc1 |  | 3.3 µM | 8.4 µg/mL (≈ 19.2 µM) | < 5% |  |  | 
11 | CCCCCCCCc1ccc(OCC(=O)COc2ccc3c(c2)cc(C(=O)O)n3CC(=O)O)cc1 | 1.3 µM | 0.3 µM | 8.1 µg/mL (≈ 16.3 µM) | 18% |  |  | 
12 | CCCCCCCCc1ccc(OCC(=O)COc2ccc3c(c2)cc(C(=O)O)n3Cc2ccc(C(=O)O)cc2)cc1 |  | 1.5 µM | 13 µg/mL (≈ 22.7 µM) | 15% |  |  | 
